Reference: ChEMBL document CHEMBL3286357, “Design, synthesis and pharmacological evaluation of novel substituted quinoline-2-carboxamide derivatives as human dihydroorotate dehydrogenase (hDHODH) inhibitors and anticancer agents” (Eur J Med Chem, 2014)

What was measured:
[1] = tested on: A-375; assay: Antiproliferative activity against human A375 cells at 100 ug/ml for 24 hrs by MTT assay; type: functional; settings: A-375, 24 h
Method in brief: (§1)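 HEP-3B or A-375 cells were grown in DMEM with 10% FBS, 5% HBSS, penicillin, streptomycin and amphotericin B at 37 C and 5% CO2. Cells were seeded at 2 × 10^4 per well and preincubated for 24 h. They were then exposed to ten 1:3 serial dilutions from a top concentration of 100, made from 2% DMSO stocks. MTT was added for 3 h, formazan was dissolved in DMSO, and A550 was read. Wells were run in triplicate across three independent experiments. IC50 came from dose-response curves.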

[2] = tested on: A-375; assay: Antiproliferative activity against human A375 cells at 33.33 ug/ml for 24 hrs by MTT assay; type: functional; settings: A-375, 24 h; method in brief: as §1
[3] = Antiproliferative activity against human Hep3B cells at 1.23 ug/ml for 24 hrs by MTT assay; type: functional, Hep 3B2; method in brief: as §1
[4] = tested on: A-375; assay: Antiproliferative activity against human A375 cells at 0.14 ug/ml for 24 hrs by MTT assay; type: functional; settings: A-375, 24 h; method in brief: as §1
[5] = tested on: HEP-3B (human hepatoma); assay: Antiproliferative activity against human Hep3B cells for 24 hrs by MTT assay
[6] = Antiproliferative activity against human Hep3B cells at 33.33 ug/ml for 24 hrs by MTT assay; type: functional, Hep 3B2; method in brief: as §1
[7] = Antiproliferative activity against human Hep3B cells at 3.7 ug/ml for 24 hrs by MTT assay; type: functional, Hep 3B2; method in brief: as §1
[8] = Antiproliferative activity against human Hep3B cells at 0.41 ug/ml for 24 hrs by MTT assay; type: functional, Hep 3B2; method in brief: as §1
[9] = Retention time of compound by HPLC analysis; type: physicochemical
[10] = tested on: A-375; assay: Antiproliferative activity against human A375 cells at 1.23 ug/ml for 24 hrs by MTT assay; type: functional; settings: A-375, 24 h; method in brief: as §1
[11] = tested on: A-375; assay: Antiproliferative activity against human A375 cells at 11.11 ug/ml for 24 hrs by MTT assay; type: functional; settings: A-375, 24 h; method in brief: as §1
[12] = Antiproliferative activity against human Hep3B cells at 0.14 ug/ml for 24 hrs by MTT assay; type: functional, Hep 3B2; method in brief: as §1
[13] = tested on: A-375 (human melanoma); assay: Antiproliferative activity against human A375 cells for 24 hrs by MTT assay; settings: A-375, 24 h
[14] = tested on: A-375; assay: Antiproliferative activity against human A375 cells at 0.05 ug/ml for 24 hrs by MTT assay; type: functional; settings: A-375, 24 h; method in brief: as §1
[15] = tested on: A-375; assay: Antiproliferative activity against human A375 cells at 0.41 ug/ml for 24 hrs by MTT assay; type: functional; settings: A-375, 24 h; method in brief: as §1
[16] = Antiproliferative activity against human Hep3B cells at 100 ug/ml for 24 hrs by MTT assay; type: functional, Hep 3B2; method in brief: as §1
[17] = tested on: A-375; assay: Antiproliferative activity against human A375 cells at 0.01 ug/ml for 24 hrs by MTT assay; type: functional; settings: A-375, 24 h; method in brief: as §1
[18] = tested on: A-375; assay: Antiproliferative activity against human A375 cells at 3.7 ug/ml for 24 hrs by MTT assay; type: functional; settings: A-375, 24 h; method in brief: as §1
[19] = Antiproliferative activity against human Hep3B cells at 0.01 ug/ml for 24 hrs by MTT assay; type: functional, Hep 3B2; method in brief: as §1
[20] = tested on: A-375; assay: Antiproliferative activity against human A375 cells at 0.02 ug/ml for 24 hrs by MTT assay; type: functional; settings: A-375, 24 h; method in brief: as §1
[21] = Antiproliferative activity against human Hep3B cells at 11.11 ug/ml for 24 hrs by MTT assay; type: functional, Hep 3B2; method in brief: as §1
[22] = Antiproliferative activity against human Hep3B cells at 0.02 ug/ml for 24 hrs by MTT assay; type: functional, Hep 3B2; method in brief: as §1
[23] = Antiproliferative activity against human Hep3B cells at 0.05 ug/ml for 24 hrs by MTT assay; type: functional, Hep 3B2; method in brief: as §1

Row | SMILES | inhibition at 100 µg/mL [1] [%] | inhibition at 33.33 µg/mL [2] [%] | inhibition at 1.23 µg/mL [3] [%] | inhibition at 0.14 µg/mL [4] [%] | IC50 [5] [µM] | inhibition at 33.33 µg/mL [6] [%] | inhibition at 3.7 µg/mL [7] [%] | inhibition at 0.41 µg/mL [8] [%] | inhibition at 1.23 µg/mL [10] [%] | inhibition at 11.11 µg/mL [11] [%] | inhibition at 0.14 µg/mL [12] [%] | IC50 [13] [µM] | inhibition at 0.05 µg/mL [14] [%] | inhibition at 0.41 µg/mL [15] [%] | inhibition at 100 µg/mL [16] [%] | inhibition at 0.01 µg/mL [17] [%] | inhibition at 3.7 µg/mL [18] [%] | inhibition at 0.01 µg/mL [19] [%] | inhibition at 0.02 µg/mL [20] [%] | inhibition at 11.11 µg/mL [21] [%] | other results
1 | Cc1c(C(=O)Nc2c(F)cc(-c3cccc(F)c3)cc2F)nc2ccc(F)cc2c1O | 51.3 | 28.8 | 15.3 | 0 | 65.2 | 41.2 | 22.3 | 4.85 | 2.34 | 16.2 | 2.65 | > 100 | 0.05 | 0.86 | 75.2 | -0.35 | 7.85 | -0.12 | -0.13 | 31.3 | Retention_time [9]: 6.9 min; inhibition at 0.02 µg/mL [22]: 0.35%; inhibition at 0.05 µg/mL [23]: 1.25%
2 | Cc1c(C(=O)Nc2c(F)cc(-c3cccc(F)c3)cc2F)nc2ccc(OC(F)(F)F)cc2c1O | 25.6 | 12.3 | 17.2 | 0.06 | 38.3 | 41.2 | 26.4 | 5.62 | 1.57 | 11.3 | 2.01 | 85.5 | -0.13 | 1.02 | 80.3 | -0.68 | 2.06 | 0.32 | -0.35 | 37.9 | Retention_time [9]: 6.3 min; inhibition at 0.02 µg/mL [22]: 0.67%; inhibition at 0.05 µg/mL [23]: 1.05%
3 | Cc1c(C(=O)Nc2ccc(-c3ccccc3)cc2)nc2ccccc2c1O | 52.3 | 34.3 | 14.2 | 1.98 | 75.5 | 46.2 | 21.5 | 9.34 | 4.56 | 26.5 | 3.02 | 37.2 | 1.05 | 2.65 | 84.2 | -0.11 | 17.2 | 0.23 | 0.06 | 38.3 | Retention_time [9]: 6.9 min; inhibition at 0.02 µg/mL [22]: 1.05%; inhibition at 0.05 µg/mL [23]: 1.68%
4 | CCc1ccc2nc(C(=O)Nc3c(F)cc(-c4cccc(F)c4)cc3F)c(C)c(C(=O)O)c2c1 | 71.3 | 47.1 | 4.52 | 2.45 | 57.8 | 36.2 | 15.2 | 1.68 | 17.7 | 38.9 | 0.68 | 16.9 | 0.95 | 6.12 | 64.3 | -0.45 | 26.7 | -0.25 | -0.12 | 27.2 | Retention_time [9]: 6.8 min; inhibition at 0.02 µg/mL [22]: -0.05%; inhibition at 0.05 µg/mL [23]: 0%
5 | Cc1c(C(=O)Nc2ccc(-c3ccccc3)cc2)nc2ccccc2c1C(=O)O | 50.3 | 25.6 | 1.25 | 1.56 | > 100 | 11.2 | 2.31 | 0.98 | 7.65 | 20.3 | 0.03 | 83.5 | 0.87 | 2.38 | 44.4 | -0.35 | 16.3 | -0.68 | 0.12 | 3.25 | Retention_time [9]: 6.8 min; inhibition at 0.02 µg/mL [22]: -0.35%; inhibition at 0.05 µg/mL [23]: -0.12%
6 | Cc1c(-c2ccc(-c3ccccc3F)cc2)nc2ccc(F)cc2c1C(=O)O [BREQUINAR SODIUM] | 74.6 | 59.7 | 21.4 | 3.48 | 8.1 | 52.3 | 34.2 | 15.3 | 26.3 | 46.6 | 4.52 | 10.2 | 2.65 | 18.4 | 68.3 | 0.18 | 33.2 | 0.23 | 1.02 | 46 | inhibition at 0.02 µg/mL [22]: 0.65%; inhibition at 0.05 µg/mL [23]: 2.05%
7 | COc1cccc2c1C(=O)c1c(O)c3c(c(O)c1C2=O)C[C@@](O)(C(=O)CO)C[C@@H]3O[C@H]1C[C@H](N)[C@H](O)[C@H](C)O1 [DOXORUBICIN] | 88.4 | 69.9 | 18.4 | -18.5 | 6.35 | 32.3 | 24.2 | 11.4 | -10.3 | 50.6 | 3.35 | 13.2 | -27.6 | -12.5 | 76.3 | -35.6 | 11.6 | 0.25 | 30.2 | 30.1 | inhibition at 0.02 µg/mL [22]: 0.95%; inhibition at 0.05 µg/mL [23]: 1.56%
